# Sampled rows, rich in hits. Any-hit rate of the full collection: about 4.2%.
# TAAR1 ag: human TAAR1 agonism | Q96RJ0 | CHO RD-HGA16 TAAR1, Fluo-8 calcium fluorescence; vehicle wells 0%, saturating PEA agonist 100% | activation, % at 3 µM | actives 0.99% (n = 360,000) | AID 624467;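 active means activation above the mean activation of all test compounds in the run plus 3 SD, cut at about 38% in these data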
# Target sequence (Q96RJ0 whole entry, looked up): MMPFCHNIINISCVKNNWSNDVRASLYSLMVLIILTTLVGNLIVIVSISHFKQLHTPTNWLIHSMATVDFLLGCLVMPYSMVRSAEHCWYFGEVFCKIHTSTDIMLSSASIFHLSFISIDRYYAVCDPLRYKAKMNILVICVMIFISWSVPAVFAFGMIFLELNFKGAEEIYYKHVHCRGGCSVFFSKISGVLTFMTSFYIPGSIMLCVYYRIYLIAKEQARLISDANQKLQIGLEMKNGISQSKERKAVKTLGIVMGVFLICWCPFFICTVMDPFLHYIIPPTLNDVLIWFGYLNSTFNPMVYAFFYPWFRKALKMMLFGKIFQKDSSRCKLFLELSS
#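 System: CHO-derived RD-HGA16 cells with stable Gα16 and human TAAR1. Times: 17-24 h plating, Fluo-8 75 min 37 °C, 30 min RT. Measured by: calcium-sensitive Fluo-8 signal, excitation 470-495, emission 515-575 nm. Read-out basis: % activation relative to PEA EC100 response. Control set: DMSO and PEA EC100. Repeats: no replicates (n 1).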
# GalR3 antagonist: antagonists of human GalR3; HEK293 GalR3-CNG cAMP membrane potential fluorescence; galR3 body fused to GalR1 C-terminus; AID 651719; inhibition, % at 3 µM; O60755; actives 0.44% (n = 360,000);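 active means inhibition above the screen-wide average plus 3 SD, cut at about 13% in these data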;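 further: forskolin and galanin both at EC90 stimulate the cells; cAMP rise reported by CNG channel membrane potential dye signal; 0% = forskolin plus galanin with DMSO and 100% = forskolin alone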
# TAAR1 antagonist: antagonists of human TAAR1; Q96RJ0; CHO RD-HGA16 TAAR1, Fluo-8 calcium fluorescence, antagonist; inhibition, % at 3 µM; actives 1.5% (n = 360,000);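 active means inhibition above a per-plate cutoff, the mean inhibition of test compounds on that plate plus 3 SD, cut at about 49% in these data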;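 further: 0% = DMSO plus EC80 beta-PEA response and 100% = DMSO alone without agonist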
#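 Material: CHO RD-HGA16 cells bearing hTAAR1; compound dosing: one-point dosing, 3 µM nominal final; schedule: dye loading 75 min at 37 °C, then 30 min room temperature; measured by: calcium fluorescence with Fluo-8; control set: vehicle and agonist controls; replication: n of 1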
# OX1R antag-1: blocks the human orexin 1 receptor. O43613. OX1R-expressing cells, FRET antagonist read-out. inhibition, % at 6.6 µM. actives 1.8% (n = 330,000). AID 485270; in the data active means inhibition mostly above about 38%, no sharp cut-off; inactive means mostly below about 40%;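 further: 0% = agonist challenge alone and 100% = reference antagonist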
# CHO parental Ca: counter-screen for OX1R antagonists: effect in parental CHO cells; inhibition, % at 5.6 µM; actives 0.63% (n = 330,000); AID 463079; parental CHO-K1, ATP-induced calcium, Fluo-8 fluorescence;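 active means inhibition above that plate's mean sample inhibition plus 3 SD, cut at about 26% in these data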;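 further: 0% = ATP-challenged DMSO wells and 100% = DMSO wells without ATP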
#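 Measured by: calcium-sensitive Fluo-8 fluorescence / Test system: CHO parental line / Controls: ATP-challenged DMSO wells low, unchallenged DMSO wells high / Measure: % inhibition / Compound: single nominal dose of 5.6 µM per compound / Replicates: single well per compound, no replicates / Reagent: ATP as calcium-mobilizing challenge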
# OX1R antag-2: human HCRTR1 antagonism; inhibition, % at 5 µM; CHO/OX1R cells, Fluo-8 calcium fluorescence, orexin A; actives 0.43% (n = 330,000);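 active means inhibition above its plate's threshold, mean inhibition of all tested compounds on the plate plus 3 SD, cut at about 37% in these data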;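 further: 0% = orexin A challenge wells and 100% = SB-334867-A antagonist wells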
# TAAR1 ag conf: confirmation of human TAAR1 agonists; shares compounds with TAAR1 ag; CHO RD-HGA16 TAAR1, Fluo-8 calcium fluorescence; scaled: DMSO 0%, maximal phenethylamine 100%; activation, % at 3 µM; actives 82% (n = 2,400); AID 651783;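 active means activation above a cutoff set at the run's mean compound activation plus 3 SD, cut at about 39% in these data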
# Ga16 ag counter: nonselective agonist in parental cells, TAAR1 agonist counter-screen; shares compounds with TAAR1 ag; CHO-Ga16 parental, Fluo-8 calcium fluorescence; normalized to maximal ATP response, DMSO zero; activation, % at 3 µM; actives 50% (n = 2,400); AID 651787;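 active means activation above the run cutoff, the mean activation over all tested wells plus 3 SD, cut at about 12% in these data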;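 further: 0% = DMSO wells and 100% = maximal ATP response on the peak over basal ratio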
# TAAR1 desensitize: TAAR1 response desensitization, agonist counter-screen | CHO RD-HGA16 hTAAR1, Fluo-8 calcium, beta-PEA response inhibition | actives 46% (n = 2,400) | shares compounds with TAAR1 ag | inhibition, % at 3 µM | AID 651951;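 active means inhibition above the run cutoff, the mean inhibition of all test compounds plus 3 SD, cut at about 49% in these data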;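 further: beta-PEA stimulus applied at its EC80; loss of beta-PEA calcium signal after compound pretreatment read as receptor desensitization; 0% = DMSO with beta-PEA at EC80 and 100% = DMSO alone without agonist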
# Ga16 antag count: counter-screen for TAAR1 agonists: nonselective Ga16 antagonists; shares compounds with TAAR1 ag; CHO-Ga16 ATP-induced calcium, Fluo-8 fluorescence; inhibition, % at 3 µM; actives 39% (n = 2,400); AID 651952;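 active means inhibition above the plate's mean compound inhibition plus 3 SD, computed per plate, cut at about 22% in these data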;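 further: 0% = EC80 ATP with DMSO and 100% = DMSO wells without ATP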
# Active calls of the source: *; . = no result shown.
SMILES,TAAR1 ag,GalR3 antagonist,TAAR1 antagonist,OX1R antag-1,CHO parental Ca,OX1R antag-2,TAAR1 ag conf,Ga16 ag counter,TAAR1 desensitize,Ga16 antag count
O=C1NC(=O)C(=Cc2ccc(Sc3ccccc3)o2)C(=O)N1,21.2,2.4,11.8,6.4,-5.3,-15.0,.,.,.,.
CC1(C)OC(c2ccccc2)=C/C(=C/C=C2C(=O)NC(=O)NC2=O)O1,98.3*,-6.7,69.6*,24.6,5.7,21.7,10.2,20.9*,31.3,32.7*
CNc1ccc2oc(C[C@H]3O[C@@]4(CC[C@H]3C)O[C@H]([C@H](C)C(=O)c3ccc[nH]3)[C@H](C)C[C@H]4C)nc2c1C(=O)O,198.3*,-5.6,105.9*,20.4,59.1*,67.4*,183.6*,145.9*,106.8*,100.8*
CN1CCN(c2cccc3c2C(=O)c2ccccc2C3=O)CC1,2.9,-6.2,-14.3,.,.,.,.,.,.,.
COc1cccc(CNCCc2cccc(F)c2)c1OC,65.6*,-11.1,-9.5,4.1,-14.9,-36.2,76.7*,0.5,44.3,9.4
O=[N+]([O-])c1ccc(N(CCO)CCO)c2c1no[n+]2[O-],6.0,-4.0,-1.0,.,.,.,.,.,.,.
COc1cc(CCN)ccc1O,89.9*,.,31.2,9.4,-9.4,-9.9,86.8*,3.6,66.7*,7.0
O=C1NC(=O)N(c2ccc(Cl)cc2)C(=O)/C1=C\c1ccc(Sc2nc3ccccc3[nH]2)o1,60.5*,-7.5,34.0,16.7,19.3,4.1,5.8,7.5,16.9,19.8
CNC(C)Cc1ccccc1 (stereo unspecified),63.2*,1.6,65.5*,1.9,-10.9,-3.6,93.8*,18.5*,82.8*,9.1
COC(=O)C1=C(c2ccc(C(C)=O)cc2)C[C@@H]2CC[C@H]1N2C(=O)N1CCCCC1,.,.,.,1.9,-11.3,-14.7,.,.,.,.
CC(=O)Nc1ccc(OCCF)cc1,8.2,2.7,-9.4,26.5,-7.3,-4.4,.,.,.,.
COc1cc2c(c(OC)c1)C(=O)OC(C)CCCC(=O)CCCCC2 (stereo unspecified),-1.5,-2.6,7.7,21.4,-24.2,-22.2,.,.,.,.
COC(=O)C1=C(c2cccc(OCc3ccccc3)c2)C[C@@H]2CC[C@H]1N2C(=O)NCc1ccccc1,3.1,-3.4,14.9,7.3,-33.5,-21.9,.,.,.,.
CCCC(C)C1(CC)C(=O)NC(=O)N=C1N (stereo unspecified),0.7,-5.5,1.6,7.4,8.9,5.5,.,.,.,.
COc1ccccc1CCNCc1ccc(OC)c(OC)c1OC,61.7*,-8.7,54.8*,0.5,-24.6,-20.6,85.3*,3.2,73.9*,-0.3
CN1/C(=C\C=C2C(=O)NC(=O)NC2=O)C(C)(C)c2ccccc21,85.8*,-7.1,33.9,112.3*,41.2*,35.4,21.2,26.6*,21.9,25.3*
C=C1C(C)C2C(Cc3ccccc3)NC(=O)C23C(OC(C)=O)C=CC(C)(O)CC(C)CC=CC3C1O (stereo unspecified),0.1,-1.9,-6.7,.,.,.,.,.,.,.
COc1cc(O)cc2c1C(=O)O[C@@H](C)CCCC(=O)CCCCC2,62.2*,-10.3,19.3,10.4,-19.2,-23.7,30.4,9.6,9.5,18.2
CC(Cc1ccccc1Sc1ccccc1)N(C)C (stereo unspecified),47.8*,-9.9,9.3,-0.8,-23.7,-19.4,69.6*,2.1,11.9,10.4
Nc1c([N+](=O)[O-])cc(F)c(N2CCNCC2)c1Br,9.8,-9.4,-0.5,55.1,-6.0,-8.9,.,.,.,.

# Assay outcomes deposited in PubChem BioAssay by The Scripps Research Institute Molecular Screening Center.
